Cytotoxicity data for 95 compounds are collected here from ChEMBL document CHEMBL4513216, “Probing the Open Global Health Chemical Diversity Library for Multistage-Active Starting Points for Next-Generation Antimalarials” (ACS Infect Dis, 2020).

Each structure is given as a SMILES string.

A short description of the data set: Toxicity liver stage against HepG2, at 10uM. The format is cell-based. On the set-up: test concentration 10 uM, cell line HepG2-A16-CD81EGFP. As to conditions: human, HepG2-A16-CD81EGFP cells; read-out: INHIBITION
In a few lines: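 Uninfected HepG2-A16-CD81EGFP cells, 3 × 10^3 per well, 1536-well, plated on prespotted compound at 10 μM final, parasite-free screening media added to match infected plates; puromycin 10 μM positive, DMSO 0.5% negative; run in parallel with 48 h PbLuc assay at 37 °C, 5% CO2; viability by CellTiter-Glo luminescence, normalized to controls.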
In the case of `O=C(O)C1CCCN1c1nc(-c2ccc(Cl)c(Cl)c2)cc(C(F)(F)F)n1` (stereo not given), the cytotoxicity at 10 µM was 32.1%.

Consider `c1cc(-c2ccc3c(c2)C2(CCNCC2)CC3)ccn1`, for which the cytotoxicity at 10 µM is 56.9%.

With `O=C(NCC1CC1)C12CC(CN1Cc1nccs1)C2`, the cytotoxicity at 10 µM was -4.6%.

Regarding `O=C([C@H]1C[C@H]2OCC[C@H]2N(CC2CC2)C1)N1CCCC1`, the cytotoxicity at 10 µM was -0.542%.

Take `CC(C)c1nnc2ccc(N3CCC(C(=O)Nc4nccs4)CC3)nn12`: the cytotoxicity at 10 µM is 42.6%.

With `CC(C(=O)NC1CCN(C)CC1)n1nc(C(F)(F)F)c(Cl)c1C1CC1` (stereo not given), the cytotoxicity at 10 µM was -8.17%.

Take `CCC1=NC(SCC(=O)c2ccccc2)c2cc(CC)sc2N1` (stereo not given): the cytotoxicity at 10 µM was -12.5%.

`Fc1ccccc1-c1nnn(CCCc2nn[nH]n2)n1`: the cytotoxicity at 10 µM was -4.3%.

For `Cc1cc2c(cc1Cl)C=CC1(CCN(CC(=O)NC3CCCC3)CC1)O2`, the cytotoxicity at 10 µM was determined as 17%.

Turning to `CCOc1ccc(CN2CCCC(c3cc4ncccc4[nH]3)C2)cc1` (stereo not given), the cytotoxicity at 10 µM was 1.18%.

Consider `Cc1ccc(Oc2c(F)cccc2OC[C@@H](N)CC(C)C)cc1`, for which the cytotoxicity at 10 µM was -8.94%.

As for `Cc1cc2c(=O)n3c(nc2s1)CCN(C(=O)c1sc(C)nc1C)CC3`, the cytotoxicity at 10 µM was -0.579%.

In the case of `CC(OCC1CC1)C(=O)Nc1cccc(C(=O)Nc2ccncc2)c1` (stereo not given), the cytotoxicity at 10 µM was determined as 7.12%.

Take `Cc1cc(N(C)CC2COc3ccccc3O2)nc(N)n1` (stereo not given): the cytotoxicity at 10 µM was determined as 17.6%.

As to `Cc1noc(C)c1C(=O)N(C)C(C)c1cccnc1` (stereo not given), the cytotoxicity at 10 µM is 0.363%.

`CN(CCOc1ccccc1)C(=O)Nc1cccn(C)c1=O`: the cytotoxicity at 10 µM is -11.3%.

For the compound `CCn1nc2c(cc1=O)CN(c1ncnc3sccc13)CC2`, the cytotoxicity at 10 µM was 47.5%.

As for `O=C(Nc1ccncc1)NC1CCN(c2ccccc2OC(F)F)C1` (stereo not given), the cytotoxicity at 10 µM was found to be 15.6%.

Take `N#Cc1c(Cl)nsc1NCc1ccnc(OCC(F)(F)F)c1`: the cytotoxicity at 10 µM came out at 12.5%.

For the compound `CC(Cn1ccnc1)NC(=O)N(C)Cc1ccco1` (stereo not given), the cytotoxicity at 10 µM is -0.687%.

In the case of `Cc1cc(CN(C)CCN(C)c2ccccc2)no1`, the cytotoxicity at 10 µM was -4.65%.

Turning to `CCC(=O)NC1CCCN(C(=O)c2ccc(OCC3CC3)nc2)C1` (stereo not given), the cytotoxicity at 10 µM is 15.2%.

`CCCC1CCCN(C(=O)Nc2cccnc2OC)CC1` (stereo not given): the cytotoxicity at 10 µM is 4.52%.

With `Fc1ccc(CN2CCCC2Cn2cncn2)c2ncccc12` (stereo not given), the cytotoxicity at 10 µM is 11.7%.

Regarding `COc1ccc(-c2nnc(SC(C)C(=O)NC(C)(C)C)[nH]2)c(OC)c1` (stereo not given), the cytotoxicity at 10 µM came to 66.5%.

Regarding `CCNC(=O)CN(CC)C(=O)Cc1csc(C(C)C)n1`, the cytotoxicity at 10 µM worked out at 1.29%.

Take `CNC(=O)Cc1nc(CNc2ccc(SC)c(F)c2)cs1`: the cytotoxicity at 10 µM is -1.99%.

`O=S(=O)(N1CCCC1)N1CCc2sccc2C1`: the cytotoxicity at 10 µM was found to be 1.7%.

In the case of `Cc1ccc(-c2ncc(CNc3cnccc3CO)s2)cc1`, the cytotoxicity at 10 µM is -7.65%.

In the case of `CC(Nc1ccc(F)cc1)c1nnnn1-c1ccccc1` (stereo not given), the cytotoxicity at 10 µM amounted to 1.81%.

For the compound `Cc1nc(CN2CCCC(Nc3ncnc4ccsc34)C2)no1` (stereo not given), the cytotoxicity at 10 µM came out at 42.2%.

Regarding `O=C(c1ccc(Br)s1)N1CCN(Cc2ccc(OC(F)(F)F)cc2)CC1`, the cytotoxicity at 10 µM came out at 23.1%.

Consider `Cc1n[nH]cc1CNc1ccc2c(c1)CN(C(=O)OC(C)(C)C)CC2`, for which the cytotoxicity at 10 µM stood at 14.9%.

Consider `CN(Cc1ccc(N2CCCCC2)cc1)Cc1noc(C(C)(C)C)n1`, for which the cytotoxicity at 10 µM worked out at 12.5%.

Consider `CC(=O)N1CCC(c2nc3ccc(-c4cccc(F)c4)cn3n2)CC1`, for which the cytotoxicity at 10 µM worked out at 12.4%.

As to `O=C1CO[C@@H]2CN(S(=O)(=O)c3ccc(F)cc3)C[C@H]2N1`, the cytotoxicity at 10 µM amounted to 4.59%.

As for `O=S(=O)(c1ccccc1)N1CCC2(CCCN2Cc2cccc(F)c2)C1` (stereo not given), the cytotoxicity at 10 µM is -68.4%.

Regarding `O=C(N1CCCC1)N1C[C@@H]2CN(Cc3ccoc3)CCO[C@@H]2C1`, the cytotoxicity at 10 µM is -76.7%.

For `Cc1ncc(-c2ccnc(NCCO)n2)c(C2CCCCC2)n1`, the cytotoxicity at 10 µM is -11%.

Consider `CCc1ccc(-c2ncc3c(n2)N(C)CCN(CCN(C)C)C3=O)cc1`, for which the cytotoxicity at 10 µM is -9.52%.

On to `CCC(Nc1nc(C)nc2onc(C)c12)c1cccs1` (stereo not given), for which the cytotoxicity at 10 µM worked out at 52.4%.

Turning to `COCCc1noc(C2CCCN(c3ncnc4c3CCC4)C2)n1` (stereo not given), the cytotoxicity at 10 µM was 19.3%.

In the case of `CCCc1nnc(N2CCC(N3CCCC3)CC2)o1`, the cytotoxicity at 10 µM was -16.3%.

Take `Cc1nonc1-c1nc(C(C)C)nn1-c1ccc2c(c1)OCO2`: the cytotoxicity at 10 µM is -6.9%.

For `COCCC1(C(=O)O)CCCN(C(=O)c2cc(F)ccc2OC)C1` (stereo not given), the cytotoxicity at 10 µM was -11.4%.

`CN1CCCC2(CC1)CCN(C(=O)CCc1ccccc1F)CC2`: the cytotoxicity at 10 µM is -5.95%.

As for `CN(Cc1ccc(-n2cccn2)cc1)c1cc(N)nc(N)n1`, the cytotoxicity at 10 µM stood at 86.7%.

Turning to `O=C(O)[C@@H]1CN(C(=O)Cc2ccccc2Cl)C[C@H]1C1CC1`, the cytotoxicity at 10 µM amounted to 9.53%.

Turning to `Cc1ccc2cc(C3(O)CCN(C(=O)CSC(C)C)CC3)ccc2n1`, the cytotoxicity at 10 µM worked out at 22%.

As to `CCN1CCCC1CN(Cc1ccon1)CC1CCN(CCOC)CC1` (stereo not given), the cytotoxicity at 10 µM is -0.525%.

For `Nc1nc(NCCO)cc(N2CCc3c([nH]c4ccccc34)C2)n1`, the cytotoxicity at 10 µM was 11.9%.

For `CC(C)CCC1=NC2(CCN(C(=O)CN3CCCC3=O)CC2)C(=O)N1`, the cytotoxicity at 10 µM was -3.07%.

With `Cc1nc(C)c(-c2ccn(CC(=O)Nc3cnn(C)n3)n2)s1`, the cytotoxicity at 10 µM was 74%.

Consider `COCCN1CC2(CCCN(c3ncc(Cl)cc3F)C2)CCC1=O` (stereo not given), for which the cytotoxicity at 10 µM came to 21.8%.

In the case of `Cc1cc(NCc2cc(C)oc2C(F)(F)F)n2nc(C)cc2n1`, the cytotoxicity at 10 µM came to 49.1%.

As for `Cc1cc(NCc2cc3n(n2)CCCN(C(=O)C2CCC2)C3)nc(N)n1`, the cytotoxicity at 10 µM is -146%.

In the case of `O=c1cc(N2CCNCC2)cnn1Cc1noc(C2CCCC2)n1`, the cytotoxicity at 10 µM was -53.5%.

With `COc1ccc(OC)c(C2CCN(c3ccc4cc[nH]c4n3)C2)c1` (stereo not given), the cytotoxicity at 10 µM was -1.6%.

Take `CCCc1nc(C)c(CNc2nc(C)nc3onc(C)c23)s1`: the cytotoxicity at 10 µM was 1.6%.

In the case of `CCCN(Cc1nc2ccccc2[nH]1)Cc1ccccc1OC`, the cytotoxicity at 10 µM is -39.6%.

Consider `CCSc1ncc(CN2CCC(O)(CN3CCOCC3)C(C)(C)C2)cn1` (stereo not given), for which the cytotoxicity at 10 µM is 7.49%.

As to `COc1cccc(-c2noc3c2CN(c2nc(C)ncc2C)CC3)c1`, the cytotoxicity at 10 µM stood at 45.1%.

On to `O=C(Cc1nc(-c2ccncc2)n[nH]1)N1CCOCC1`, for which the cytotoxicity at 10 µM is -0.749%.

Regarding `COC(=O)N1CCCCC1C(=O)N1CCN(c2cccnc2)CC1` (stereo not given), the cytotoxicity at 10 µM is -10.6%.

Turning to `O=C1[C@@H]2CN(Cc3cc4ccccc4o3)C[C@]2(C(=O)O)CN1CC1CC1`, the cytotoxicity at 10 µM is -5.22%.

Turning to `CC1CCN(CCCNC(=O)c2ccc(N(C)S(C)(=O)=O)cc2Cl)CC1`, the cytotoxicity at 10 µM is -0.488%.

For `CCc1ccc(C2CC(=O)Nc3c2c(=O)[nH]n3C(C)C)cc1` (stereo not given), the cytotoxicity at 10 µM was -6.87%.

Take `CN(C)C(=O)c1ccc(C2CCCN2C(=O)c2cccc3c2OCC3)s1` (stereo not given): the cytotoxicity at 10 µM is 4.1%.

On to `COc1cccc(CCC2CCCN(C(=O)c3n[nH]c4c3CCC4)C2)c1` (stereo not given), for which the cytotoxicity at 10 µM was 4.48%.

For the compound `COc1ccccc1CN(C)c1nccc(-c2cn(C)nc2C)n1`, the cytotoxicity at 10 µM amounted to 53.8%.

With `O=C(c1ccc(C2CCCO2)s1)N1CCN(c2ccccc2F)CC1` (stereo not given), the cytotoxicity at 10 µM was -15.1%.

`CC(C)OCc1ccc(CNc2cncc(-n3cccn3)n2)cc1`: the cytotoxicity at 10 µM turned out to be 43.8%.

With `Cc1nc(CN2CCCC2c2noc(C3CC3)n2)nc2ccccc12` (stereo not given), the cytotoxicity at 10 µM was -19%.

On to `CCCc1ccc(S(=O)(=O)Nc2ccc(=O)n(C)c2)cc1`, for which the cytotoxicity at 10 µM came to 43.5%.

Regarding `CNc1cc2c(nn1)CCN(C(=O)c1cc(C)n(C3CC3)c1C)C2`, the cytotoxicity at 10 µM is -14.4%.

In the case of `Cc1cc(C)n(CC2CN(Cc3nc4ccccc4s3)CCO2)n1` (stereo not given), the cytotoxicity at 10 µM was 3.93%.

On to `COc1ccccc1OCCN1CCCCC1Cn1cncn1` (stereo not given), for which the cytotoxicity at 10 µM was -32.7%.

`CC1CCCN(Cc2csc(-c3ncccn3)n2)CC1` (stereo not given): the cytotoxicity at 10 µM stood at 2.73%.

Regarding `CC(C)Cc1noc(CN2CCN(CCOc3ccc(Cl)cc3)CC2)n1`, the cytotoxicity at 10 µM came to 24%.

Regarding `Cc1ccc(O)c(CN(CCCn2ccnc2)Cc2ccc(C)s2)c1`, the cytotoxicity at 10 µM is -25.8%.

In the case of `O=C(O)CCC(=O)N1CCN(CC2CC2)c2ncccc2C1`, the cytotoxicity at 10 µM is -101%.

As to `Fc1ccc(CN2CCC3(CC2)CN(c2ccccn2)CCO3)cc1`, the cytotoxicity at 10 µM was -0.359%.

On to `O=C(NC1CCC1)[C@@H]1C[C@@H]2CCN(CCc3ccccc3)C[C@H]2O1`, for which the cytotoxicity at 10 µM was -72.7%.

As to `COc1ccc(CN2C[C@@H]3OCCN(CCN4CCCC4)[C@@H]3C2)cc1`, the cytotoxicity at 10 µM is -82.4%.

As for `O=S1(=O)c2ccccc2C2(CCN(Cc3ccccc3)C2)N1CC1CC1` (stereo not given), the cytotoxicity at 10 µM was found to be 16.3%.

On to `Cc1csc(NC(=O)c2cnc(C3CCCN3)cn2)n1` (stereo not given), for which the cytotoxicity at 10 µM is -41%.

For the compound `O=S(=O)(c1cccs1)N1CCCC2(COCCN(c3cccnc3)C2)C1` (stereo not given), the cytotoxicity at 10 µM is -78.5%.

For the compound `CC(C)(C)CN1CCCC12CCN(S(=O)(=O)c1ccccc1)C2` (stereo not given), the cytotoxicity at 10 µM is -67.5%.

`Cc1ccc(O[C@@H]2C[C@H]3CN(c4ncc(F)cn4)CCN3C2)cc1`: the cytotoxicity at 10 µM came out at 35.3%.

Turning to `Fc1cccc(N2CCCC3(CN(Cc4ccco4)CCO3)C2)c1` (stereo not given), the cytotoxicity at 10 µM is -63.5%.

For `Cc1ccc(CN2CCOC3(CCCN(c4cccc(F)c4)C3)C2)o1` (stereo not given), the cytotoxicity at 10 µM was -70%.

With `CN(C)CCN1C2(CCN(Cc3nccs3)C2)c2ccccc2S1(=O)=O` (stereo not given), the cytotoxicity at 10 µM was -71.8%.

As to `CC(C)C[C@H](N)C(=O)N1CCSc2ccccc2C1`, the cytotoxicity at 10 µM came to 0.318%.

In the case of `O=C1COC2(CCN(CC3CC3)CC2)CN1c1ccsc1`, the cytotoxicity at 10 µM was -79.2%.

On to `O=C1[C@@H]2CC[C@@H](CN(c3ncnc4ccsc34)C2)N1CC1CC1`, for which the cytotoxicity at 10 µM is 15.2%.
